Measured values: ChEMBL document CHEMBL4325867, “Synthesis and biological evaluation of novel H6 analogues as drug resistance reversal agents” (Eur J Med Chem, 2019)
Activity calls are given as the source filed them. The calls are words filed in the database; no cut-off is given here.

What was measured:
[1] = n-octanol/aqueous buffer solution partition coefficient, log P of the compound at pH 6.8 after 4 hrs by HPLC method; assay type: physicochemical
Method in brief: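 Shake-flask partition between n-octanol and pH 6.8 buffer at a 1:1 ratio, room temperature, shaken 4 h. Compound concentration in each phase measured by HPLC.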

[2] = molecular target: T1, ATP-dependent translocase ABCB1 (Homo sapiens, UniProt P08183); test: Reversal of P-gp-mediated drug resistance in human KBV cells assessed as potentiation of paclitaxel-induced cytotoxicity by measuring cell survival at 5 uM after 72 hrs by MTT assay (reference value: 98 +/- 19%); assay type: cell-based
[3] = Potentiation of paclitaxel-induced antitumor activity against human KBV cells xenografted in nude mouse assessed as tumor weight at […] cotreated with 30 mg/kg paclitaxel relative to control; assay type: functional
[4] = molecular target: T1, ATP-dependent translocase ABCB1; test: Reversal of P-gp-mediated drug resistance in human KBV cells assessed as potentiation of paclitaxel-induced cytotoxicity by measuring fold reduction in paclitaxel IC50 at 10 uM after 72 hrs by MTT assay relative to paclitaxel alone; assay type: cell-based
Method in brief: (§1)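 KBV cells cultured in RPMI-1640 with 10% heat-inactivated fetal calf serum at 37°C, 5% CO2, and used in log phase. Seeded in 96-well plates. Exposed to paclitaxel with or without modulator (5 or 10 µM) for 24, 48 or 72 h. MTT added, formazan dissolved in DMSO, OD read at 570 nm. Survival rate used to derive paclitaxel IC50. RF taken as the fold reduction of IC50 relative to paclitaxel alone.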

[5] = molecular target: T1, ATP-dependent translocase ABCB1; test: Reversal of P-gp-mediated drug resistance in human KBV cells assessed as potentiation of paclitaxel-induced cytotoxicity by measuring fold reduction in paclitaxel IC50 at 5 uM after 24 hrs by MTT assay; assay type: cell-based; method in brief: as §1
[6] = molecular target: T1, ATP-dependent translocase ABCB1; test: Inhibition of P-gp-mediated Rhodamine-123 efflux in human KBV cells assessed as Rhodamine-123 accumulation preincubated for 2 hrs followed by Rhodamine-123 addition measured after 30 mins by flow cytometry; assay type: cell-based; conditions: 0.5 h
[7] = molecular target: T1, ATP-dependent translocase ABCB1; test: Reversal of P-gp-mediated drug resistance in human KBV cells assessed as potentiation of paclitaxel-induced cytotoxicity by measuring fold reduction in paclitaxel IC50 at 5 uM after 48 hrs by MTT assay; assay type: cell-based; method in brief: as §1
[8] = molecular target: T1, ATP-dependent translocase ABCB1; test: Reversal of P-gp-mediated drug resistance in human KBV cells assessed as potentiation of paclitaxel-induced cell cycle arrest by measuring accumulation at sub-G1 phase at 10 uM after 24 hrs by propidium iodide staining based flow cytometry
Method in brief: (§2)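 KBV cells plated in 6-well plates overnight, then treated for 24 h at 10 µM alongside paclitaxel. Cells fixed in 70% ethanol overnight at -20 °C, washed in PBS, and stained 30 min with PI/RNase A. Flow cytometry gave the cell-cycle distribution, with sub-G1 taken as apoptotic cells. Mean ± SD, n = 3.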

[9] = molecular target: T1, ATP-dependent translocase ABCB1; test: Reversal of P-gp-mediated drug resistance in human KBV cells assessed as potentiation of paclitaxel-induced cytotoxicity by measuring reduction in paclitaxel IC50 by MTT assay; assay type: cell-based
[10] = Solubility of the compound in water; assay type: physicochemical; conditions: buffer
[11] = molecular target: T1, ATP-dependent translocase ABCB1; test: Reversal of P-gp-mediated drug resistance in human KBV cells assessed as potentiation of paclitaxel-induced cytotoxicity by measuring fold reduction in paclitaxel IC50 at 5 uM after 72 hrs by MTT assay relative to paclitaxel alone; assay type: cell-based; method in brief: as §1
[12] = molecular target: T1, ATP-dependent translocase ABCB1; test: Reversal of P-gp-mediated drug resistance in human KBV cells assessed as potentiation of paclitaxel-induced cytotoxicity by measuring fold reduction in paclitaxel IC50 at 10 uM after 24 hrs by MTT assay; assay type: cell-based; method in brief: as §1
[13] = Toxicity in Balb/c nude mouse xenografted with human KBV cells at 50 mg/kg, po via gavage cotreated with 30 mg/kg, ip paclitaxel; assay type: organism-based; conditions: in vivo
Homo sapiens = test: Potentiation of paclitaxel-induced antitumor activity against human KBV cells xenografted in Balb/c nude mouse assessed as tumor growth inhibition at 50 mg/kg, po via gavage cotreated with 30 mg/kg, ip paclitaxel; assay type: functional, organism-based
Method in brief: (§3)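 Male BALB/c nude mice, 6−8 weeks old, given 5 × 10^6 KBV cells subcutaneously in the dorsal region. Randomized once tumors reached about 100-200 mm3, five per group: control, paclitaxel 30 mg/kg, test agent 50 mg/kg, or the combination. Paclitaxel given i.p. twice a week; test agent by gavage. Tumor growth measured every three days; tumors excised and weighed at the end.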

[14] = molecular target: T1, ATP-dependent translocase ABCB1; test: Reversal of P-gp-mediated drug resistance in human KBV cells assessed as potentiation of paclitaxel-induced cytotoxicity by measuring fold reduction in paclitaxel IC50 at 10 uM after 48 hrs by MTT assay; assay type: cell-based; method in brief: as §1
[15] = Cytotoxicity against human KBV cells xenografted in Balb/c nude mouse assessed as tumor growth inhibition at 50 mg/kg, po via gavage; assay type: organism-based; conditions: in vivo; method in brief: as §3
[16] = Cytotoxicity against human KBV cells assessed as cell survival at 5 uM after 72 hrs by MTT assay relative to control; assay type: cell-based; conditions: read-out: Survival
Method in brief: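 KBV cells (RPMI-1640 with 10% heat-inactivated FCS, 37 °C, 5% CO2, log-phase) were seeded in 96-well plates and exposed to compound alone at 5 µM for 72 h. MTT was added and incubated, then DMSO was added. OD was read at 570 nm and survival rate was calculated.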

[17] = molecular target: T1, ATP-dependent translocase ABCB1; test: Reversal of P-gp-mediated drug resistance in human KBV cells assessed as potentiation of paclitaxel-induced cell cycle arrest by measuring accumulation at G2/M phase at 10 uM after 24 hrs by propidium iodide staining based flow cytometry; method in brief: as §2

T1 sequence (P08183 whole entry): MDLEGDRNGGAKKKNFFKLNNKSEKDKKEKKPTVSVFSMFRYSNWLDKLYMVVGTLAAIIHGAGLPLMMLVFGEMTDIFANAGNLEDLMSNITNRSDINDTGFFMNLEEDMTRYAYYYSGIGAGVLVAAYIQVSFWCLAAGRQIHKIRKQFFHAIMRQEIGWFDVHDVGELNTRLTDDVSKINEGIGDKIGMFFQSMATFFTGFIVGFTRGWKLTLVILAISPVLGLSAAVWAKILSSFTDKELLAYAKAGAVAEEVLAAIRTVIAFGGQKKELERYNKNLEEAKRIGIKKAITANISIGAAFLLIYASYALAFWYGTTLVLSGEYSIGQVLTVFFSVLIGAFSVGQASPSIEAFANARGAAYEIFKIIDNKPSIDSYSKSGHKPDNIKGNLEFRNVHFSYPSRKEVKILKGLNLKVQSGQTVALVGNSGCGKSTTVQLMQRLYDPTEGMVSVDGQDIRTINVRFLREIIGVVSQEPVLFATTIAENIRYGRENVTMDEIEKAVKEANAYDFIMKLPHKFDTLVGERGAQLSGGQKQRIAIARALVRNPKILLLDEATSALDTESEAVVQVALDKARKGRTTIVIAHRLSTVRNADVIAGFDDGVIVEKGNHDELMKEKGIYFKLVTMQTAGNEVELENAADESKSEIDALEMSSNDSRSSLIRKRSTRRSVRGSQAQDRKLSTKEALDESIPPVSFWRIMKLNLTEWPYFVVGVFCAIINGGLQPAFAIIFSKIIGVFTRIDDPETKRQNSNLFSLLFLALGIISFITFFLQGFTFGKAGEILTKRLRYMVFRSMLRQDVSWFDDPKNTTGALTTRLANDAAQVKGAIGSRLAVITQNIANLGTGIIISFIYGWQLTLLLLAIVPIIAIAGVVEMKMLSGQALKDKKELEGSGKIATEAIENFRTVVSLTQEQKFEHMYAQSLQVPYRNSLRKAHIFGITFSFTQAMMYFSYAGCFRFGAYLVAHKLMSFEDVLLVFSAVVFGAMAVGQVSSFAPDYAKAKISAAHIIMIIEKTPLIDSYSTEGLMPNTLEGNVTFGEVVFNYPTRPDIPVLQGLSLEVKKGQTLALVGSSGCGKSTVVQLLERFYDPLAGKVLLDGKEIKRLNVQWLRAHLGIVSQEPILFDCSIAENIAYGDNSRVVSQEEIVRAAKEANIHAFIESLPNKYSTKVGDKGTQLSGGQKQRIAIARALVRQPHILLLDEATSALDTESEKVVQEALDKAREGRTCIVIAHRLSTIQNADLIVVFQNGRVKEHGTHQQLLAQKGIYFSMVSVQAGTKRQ

| Structure (SMILES) | logD at 4 h [1] | Survival [2] [%] | Activity [3] [%] | fold change (FC) [4] | fold change (FC) [5] | inhibition (INH) [6] | fold change (FC) [7] | Activity [8] | Activity [9] | solubility [10] | fold change (FC) [11] | fold change (FC) [12] | Activity [13] | TGI (Homo sapiens) | fold change (FC) [14] | TGI [15] | viability at 72 h, 5 µM [16] [%] | Activity [17] |
| --- | --- | --- | --- | --- | --- | --- | --- | --- | --- | --- | --- | --- | --- | --- | --- | --- | --- | --- |
| CC1(C)CC[C@]2(C(=O)OCc3ccccc3)CC[C@]3(C)C(=CC[C@@H]4[C@@]5(C)Cc6nccnc6[C@@](C)(CO)[C@@H]5CC[C@]43C)[C@@H]2C1 | -0.54 | 18 | 42 |  |  |  |  |  |  |  |  |  |  |  |  |  |  |  |
| CN(C)CCCOC(=O)[C@]12CCC(C)(C)C[C@H]1C1=CC[C@@H]3[C@@]4(C)Cc5nccnc5[C@@](C)(CO)[C@@H]4CC[C@@]3(C)[C@]1(C)CC2 | -1.25 | 10 |  | 250.77 | 77.1 | Dose-dependent effect | 65.92 | Active | Dose-dependent effect and Tde | Soluble | 32.5 | 109.79 | Non-Toxic | Active | 81.11 | Non-Toxic | 97 | Active |
